Values after ≈ are worked out from the molar mass of the structure shown. Active and inactive are the calls of the source. Where only a bound is given, the exact number is not on record here.

Series [1] concerns Mus musculus. Briefly: Antiallodynic activity in mouse model of spared nerve injury-induced tactile allodynia assessed as tactile threshold at 30 mg/kg, po measured 90 mins post dose by Von Frey filament assay. Type of series: functional, organism-based.
Series [2] in a line: Intrinsic clearance in mouse liver microsomes up to 40 mins in presence of NADPH. The class given is ADME, microsome. Particulars: read-out: CLH. For orientation: Liver microsomes are vesicles of endoplasmic reticulum, rich in cytochrome P450 enzymes.
Series [3] can be described thus: Passive apparent permeability in MDCK cells. Type of series: ADME, cell-based, Canis lupus familiaris. Particulars: dog. An outline of the steps: (§1)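 Bidirectional transport at 5 μM, in triplicate, across MDCK cells carrying control vector, human MDR1 or human ABCG2 (BCRP). Passive Papp is the mean of both directions in vector-control cells. Efflux ratios come from the MDR1 and BCRP lines.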

In another series the test system is human MDR1. Briefly: Efflux ratio of passive apparent permeability in MDCK cells harboring human MDR1. Type of series: ADME, cell-based, Canis lupus familiaris. The conditions noted are these: dog. An outline of the steps:
as §1

Series [4] in a line: Ratio of unbound Cmax in mouse brain to EC50 for glycine alpha3 receptor in mouse model of spared nerve injury-induced tactile allodynia at 50 mg/kg, po.
The test system of another series is human BCRP. Briefly: Efflux ratio of passive apparent permeability in MDCK cells harboring human BCRP. The class given is ADME, cell-based, Canis lupus familiaris. Particulars: dog. The method, boiled down: as §1
Series [5] deals with Glycine receptor alpha-3/beta (Homo sapiens) (UniProt O75311+P48167). Briefly: Positive allosteric modulation of human glycine alpha3beta receptor expressed in HEK293T cells assessed as compound concentration required to induce up to 3-fold leftward shift in glycine-induced increase in chloride ion flux after 4 mins by Schild plot analysis. Type of series: cell-based. An outline of the steps: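 HEK293T cells stably expressing human GlyRα3β, ~12000 cells/well, plated overnight and loaded with membrane potential blue dye. Glycine 1:2 dilution series premixed with compound at varying concentrations in HEPES/NaCl/mannitol buffer, pH 7.4. FLIPR fluorescence read 4 min and processed as AUC over baseline. mEC₃ is the lowest tested concentration giving a ≥3-fold leftward shift of glycine EC₅₀.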

Series [6] can be described thus: Solubility in phosphate buffered saline. The class given is physicochemical.
Series [7] in a line: Ratio of unbound Cmax in mouse brain to EC50 for glycine alpha3 receptor in mouse model of spared nerve injury-induced tactile allodynia at 30 mg/kg, po. The method, boiled down: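 Mice dosed orally; unbound brain Cmax is total brain concentration × brain fraction unbound, sampled at multiple time points. It is divided by EC₅₀ for potentiation of mouse GlyRα3.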
A short description of series [8]: Solubility in fasted state simulated intestinal fluid. Type of series: physicochemical.
Series [9] is filed under the species Mus musculus. Briefly: Ex vivo positive allosteric modulation of glycine receptor in C57BL/6 mouse spinal cord assessed as potentiation of glycine-induced post synaptic current amplitude at 0.5 uM at holding potential of -60 mV after 10 mins in presence of sodium channel inhibitor TTX/AMPA/kainate receptor antagonist CNQX/GABAa receptor antagonist bicuculline/NMDA receptor antagonist APV by electrophysiology method relative to glycine alone. The method, boiled down:
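Adult mouse spinal cord slices; dorsal horn neurons in laminae I–II were identified histologically and confirmed glycinergic by focal glycine (20 μM) with strychnine (10 μM) reversal. Postsynaptic current amplitude was recorded with glycine 20 μM alone, then with glycine plus compound at 0.5 μM, then with strychnine added. The readout is the mean ratio of PSC amplitude (compound + glycine / glycine alone), n = 5.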

For series [10], the target named is T1, Glycine receptor subunit alpha-3 (Homo sapiens, UniProt O75311).
T1 sequence (O75311 whole entry): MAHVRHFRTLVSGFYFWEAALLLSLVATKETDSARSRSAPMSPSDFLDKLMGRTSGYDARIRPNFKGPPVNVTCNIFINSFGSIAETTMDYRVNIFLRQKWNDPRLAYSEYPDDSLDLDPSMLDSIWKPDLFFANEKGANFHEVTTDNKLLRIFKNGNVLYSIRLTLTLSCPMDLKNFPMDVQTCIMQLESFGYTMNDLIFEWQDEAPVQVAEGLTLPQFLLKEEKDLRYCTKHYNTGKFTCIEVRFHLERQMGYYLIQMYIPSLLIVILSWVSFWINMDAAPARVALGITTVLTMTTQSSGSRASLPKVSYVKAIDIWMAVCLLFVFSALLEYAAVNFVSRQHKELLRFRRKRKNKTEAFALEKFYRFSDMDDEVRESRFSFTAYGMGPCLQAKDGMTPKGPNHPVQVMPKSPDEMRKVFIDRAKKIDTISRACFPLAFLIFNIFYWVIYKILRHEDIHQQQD
Briefly: Positive allosteric modulation of human glycine alpha3 receptor expressed in HEK293T cells assessed as potentiation of glycine-induced increase in chloride ion flux after 4 mins by membrane potential blue dye based FLIPR assay. The class given is cell-based, HEK-293T.

The target in series [11] is T1, Glycine receptor subunit alpha-3. Briefly: Binding affinity to human glycine alpha3 receptor expressed in HEK293T cells by SPR assay. Also on record: species or system HEK-293T.
The nature of series [12]: Ratio of unbound Cmax in mouse brain to EC50 for glycine alpha3 receptor in mouse model of spared nerve injury-induced tactile allodynia at 30 mg/kg, ip. The method, boiled down:
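After intraperitoneal dosing, brains were collected at multiple time points. Unbound brain concentration is total brain concentration × brain fraction unbound, divided by mouse GlyRα3 potentiation EC₅₀.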

The test system of series [13] is Liver. Briefly: Drug metabolism in mouse liver microsomes assessed as oxidation of benzodioxolane moiety up to 40 mins in presence of NADPH. The class given is ADME, microsome.
In series [14] the test system is Liver. Briefly: Drug metabolism in mouse liver microsomes assessed as oxidation of quinolinone core up to 40 mins in presence of NADPH. The class given is ADME, microsome.
In series [15] the test system is Plasma. Briefly: Unbound Cmax in mouse plasma at 50 mg/kg, ip. The class given is ADME, organism-based. Particulars: in vivo.
For series [16], the system named is Liver. Briefly: Drug metabolism in mouse liver microsomes assessed as oxidation of pyrrolidine ring up to 40 mins in presence of NADPH. Type of series: ADME, microsome.
Series [17] has as its system Plasma. Briefly: Unbound Cmax in mouse plasma at 30 mg/kg, ip. The class given is ADME, organism-based. The conditions noted are these: in vivo.
Series [18] is described as follows: Ratio of unbound Cmax in mouse brain to EC50 for glycine alpha3 receptor in mouse model of spared nerve injury-induced tactile allodynia at 60 mg/kg, po.

On to `CC(C)C[C@H](CN)CC(=O)O`, for which the result in the series with Mus musculus [1] was Active.
Consider `CN1C(=O)[C@@H]2CN(S(=O)(=O)c3ccc4c(c3)CCO4)C[C@@H]2c2cnccc21`, for which the microsomal CLint in [2] worked out at 225 µL/min/mg. Also, the Papp (usually the rate of passage across a membrane or cell layer, normalised by area and donor concentration) in [3] turned out to be 50 ×10⁻⁶ cm/s. In addition, the efflux ratio (usually the permeability from basolateral to apical divided by that in the opposite direction, in the common usage) in the series on human MDR1 is 4.3; in the series on human BCRP, 1.2. Moreover, the Ratio in [4] was 0.19. In addition, the MEC in series [5] was 3.1 µM.
Take `CN1C(=O)[C@@H]2CN(S(=O)(=O)c3ccc4c(c3)OCO4)C[C@@H]2c2ncccc21`: the microsomal CLint in [2] was 136 µL/min/mg. Also, the solubility – broadly, the dissolved amount per volume that the medium holds – in series [6] was 7 µM (≈ 2.71 µg/mL); in [8] it was 28 µM (≈ 10.8 µg/mL). Also, the Ratio in series [7] is recorded as 0.006. The Papp in series [3] turned out to be 45 ×10⁻⁶ cm/s. Moreover, the efflux ratio in the series with human MDR1 turned out to be 1.5; with human BCRP, 1. Besides, in series [5], the MEC is 0.78 µM.
Regarding `CN1C(=O)[C@@H]2CN(S(=O)(=O)c3ccc4c(c3)OCO4)C[C@@H]2c2cnccc21`, the microsomal CLint in [2] was found to be 151 µL/min/mg. The solubility is 235 µM (≈ 91 µg/mL) in series [6] and 296 µM (≈ 115 µg/mL) in series [8]. For the same compound, the Ratio in [7] amounted to 0.62. Moreover, the Papp in [3] came to 52 ×10⁻⁶ cm/s. The fold change (FC) in the series listed under Mus musculus [9] stood at 4.9. Also, the values for the efflux ratio with human MDR1 and in the series on human BCRP were 0.8 and 0.9, respectively. In series [5], the MEC stood at 0.2 µM.
Take `C[C@@H]1[C@H]2C(=O)N(C)c3ccncc3[C@H]2CN1S(=O)(=O)c1ccc2c(c1)OCO2`: in series [10], the EC50 (commonly the concentration giving half of the maximal effect) is over 25 µM. The MEC in series [5] was over 25 µM. For the same compound, the Kd (commonly the equilibrium constant for the complex coming apart) in series [11] is over 20 µM.
For `CN1C(=O)[C@@H]2CN(S(=O)(=O)c3ccc4nc[nH]c4c3)C[C@@H]2c2cnccc21`, the microsomal CLint in [2] is under 14 µL/min/mg. Also, in series [12], the Ratio is 0.047. Also, in [5], the MEC was 3.1 µM.
On to `CN1C(=O)[C@@H]2CN(S(=O)(=O)c3ccc4c(c3)OCO4)C[C@@H]2c2ccccc21`, for which, in series [3], the Papp was determined as 46 ×10⁻⁶ cm/s. Also, the Drug metabolism entry in the series with Liver [13], in the series with Liver [14] and in the series on Liver [16] was “Metabolite_Detected” throughout. Also, the fCmax with Plasma [15] was 0.07 µM. Also, in series [5], the MEC stood at 0.78 µM.
On to `O=S(=O)(c1ccc2c(c1)OCO2)N1C[C@@H]2c3ccccc3-n3ccnc3[C@@H]2C1`, for which the microsomal CLint in series [2] was 901 µL/min/mg. For the same compound, the Papp in series [3] was 58 ×10⁻⁶ cm/s. Moreover, the efflux ratio in the series on human MDR1 came out at 1.7; in the series with human BCRP it was 1.3. Also, the fCmax with Plasma [17] worked out at 0.13 µM. In series [5], the MEC came out at 3.1 µM.
For `CN1C(=O)[C@@H]2CN(S(=O)(=O)c3ccc4scnc4c3)C[C@@H]2c2cnccc21`, the microsomal CLint in series [2] stood at 79 µL/min/mg. Further, in series [3], the Papp was determined as 48 ×10⁻⁶ cm/s. Besides, the efflux ratio is 3.3 in the series with human MDR1 and 1.4 in the series with human BCRP. In addition, in series [18], the Ratio was determined as 0.15. Moreover, the MEC in series [5] came to 1.56 µM.
Take `CN1C(=O)[C@H]2CN(S(=O)(=O)c3ccc4c(c3)OCO4)C[C@H]2c2cnccc21`: the microsomal CLint in series [2] came out at 213 µL/min/mg. For the same compound, the Papp in series [3] was 14 ×10⁻⁶ cm/s. The outcome in the series filed under Mus musculus [9] was inactive. The efflux ratio in the series on human MDR1 worked out at 1; in the series with human BCRP it was 0.9. The MEC in series [5] is over 25 µM.
Regarding `CN1C(=O)[C@@H]2CN(S(=O)(=O)c3ccc4c(c3)OCC4)C[C@@H]2c2cnccc21`, the microsomal CLint in series [2] was determined as 177 µL/min/mg. In addition, in series [3], the Papp amounted to 28 ×10⁻⁶ cm/s. The efflux ratio came to 2.9 in the series on human MDR1 and 0.7 with human BCRP. Moreover, the Ratio in series [18] came to 0.38. Further, the MEC in series [5] was determined as 1.56 µM.

The record behind these values is ChEMBL document CHEMBL3992512, “The Discovery and Hit-to-Lead Optimization of Tricyclic Sulfonamides as Potent and Efficacious Potentiators of Glycine Receptors” (J Med Chem, 2017).
